Hits are enriched below; roughly 3.4% of the tested compounds scored in any of these assays.
ERAP1 inh – ERAP1 (human) enzyme inhibition. Q9NZ08. recombinant ERAP1, Leu-AMC fluorescence, 60 min. inhibition, % at 10.7 µM. 340,000 compounds, 0.15% hits;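 active = mean replicate inhibition of at least 30%, or all replicates individually reaching that 30% level; inactive = mean below 30% and not every replicate reaching it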
Ecoli rRNA inh – inhibits bacterial ribosomal RNA function over humanized ribosomes; 350,000 compounds, 1.6% hits; GFP signal change (wild-type ribosome), % (test concentration not listed); E. coli WT GFP vs humanized-ribosome RFP mutants, fluorescence, 24 h; hits give low values; DMSO median 0, no signal -100;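 active = significant combined selectivity score with lowered wild-type GFP, culture density cut under 30%, mutant RFP and density less affected; inactive = any of these conditions unmet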
S100A4 inh HTS – blocks human S100A4 binding to myosin IIA peptide | P26447 | S100A4/TAMRA-MyoIIA peptide fluorescence polarization | inhibition, % at 10.7 µM | 360,000 compounds, 0.14% hits | AID 652163;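 active = mean inhibition of at least 70% across replicates, with every replicate also reaching that level; inconclusive = mean inhibition reaches 70% but some replicates fall short; inactive = mean inhibition below 70%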
Target sequence (P26447 whole entry, looked up): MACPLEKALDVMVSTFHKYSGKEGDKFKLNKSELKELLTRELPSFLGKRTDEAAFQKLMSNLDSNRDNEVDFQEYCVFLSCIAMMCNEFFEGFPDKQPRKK
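Compound dosing: one dose per compound; test system: human S100A4 monomer with TAMRA-labelled myosin IIA peptide; probe or stimulus: TAMRA-labelled myosin IIA heavy-chain peptide probe, 5 nM; medium: HEPES buffer with Ca2+, pH 7.2; schedule: 5 min incubation before reading; benchmarks: neutral control DMSO, positive control TFP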
SIRT5 inh – sirtuin-5 (human) deacylase inhibition | Purified SirT5, succinyl-peptide AMC, trypsin-coupled fluorescence | 330,000 compounds, 1.1% hits | Q9NXA8 | AID 652115 | inhibition, % at 15 µM; in the data active = inhibition above about 15%; inconclusive = no clear call, values can overlap the other calls
MLL AF4-AF9 inh – MLL-AF4/AF9 protein interaction inhibition. 350,000 compounds, 0.47% hits. AID 651704. P42568. AlphaScreen, biotin-AF4 peptide binding to FLAG-AF9. inhibition, % at 10 µM;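 active = every replicate reaching a set inhibition limit, whatever the replicate mean, cut at about 25% in these data; inconclusive = mean inhibition reaches that limit but some replicates miss it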
Target sequence (P42568 whole entry, looked up): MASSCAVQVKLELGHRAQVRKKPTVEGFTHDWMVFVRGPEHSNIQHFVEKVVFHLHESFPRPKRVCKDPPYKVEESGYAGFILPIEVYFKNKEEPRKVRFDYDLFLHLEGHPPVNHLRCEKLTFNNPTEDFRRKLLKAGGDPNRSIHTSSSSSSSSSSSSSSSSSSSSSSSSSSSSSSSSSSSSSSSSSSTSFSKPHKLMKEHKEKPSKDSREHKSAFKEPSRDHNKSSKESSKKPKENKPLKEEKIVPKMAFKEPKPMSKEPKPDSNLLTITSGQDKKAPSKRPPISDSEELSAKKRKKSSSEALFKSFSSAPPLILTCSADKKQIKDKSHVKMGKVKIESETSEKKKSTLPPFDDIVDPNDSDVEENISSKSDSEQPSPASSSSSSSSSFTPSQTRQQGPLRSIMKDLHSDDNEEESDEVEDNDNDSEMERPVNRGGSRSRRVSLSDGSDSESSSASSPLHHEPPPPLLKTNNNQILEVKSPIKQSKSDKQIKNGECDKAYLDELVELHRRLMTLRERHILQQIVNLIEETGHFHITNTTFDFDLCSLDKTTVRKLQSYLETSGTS
E-sel inducer – E-selectin induction on HUVECs; HUVEC E-selectin immunofluorescence imaging; normalized: neutral wells 0, TNF-alpha wells 100; activation, % at 7.58 µM; 260,000 compounds, 0.37% hits; AID 686992;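 active = mean E-selectin-positive cell signal at least 10% of the positive control, reached in at least 60% of replicates, without over 20% cell loss; inconclusive = no rule given, readout overlaps actives, possibly toxicity-flagged; inactive = the rest, including those meeting only one limit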
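System: HUVEC, human umbilical vein endothelial cells; quantity: 3,000 cells/well; buffer or medium: EGM-2 medium, gelatin-coated wells; dosing: single-point compound dose; detection: immunofluorescence imaging; evaluation: % PE-positive cells; benchmarks: TNF-alpha, DMSO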
AID977621 – wild-type E. coli growth inhibition versus H69 humanized strain – H69 mutant RFP, wild-type GFP, cherry-pick, dose response; activity change, negative = inhibition at 50 µM; shares compounds with Ecoli rRNA inh; 1,900 tested, under 10 active; fluorescence, 24 h;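 active = Wild-type ribosome reporter drop at least double the humanized mutant ribosome reporter drop, growth loss under a set limit; inconclusive = no clear call, values can overlap the other calls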;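 also: wild-type GFP and H69 mutant RFP strains grown together 50/50 in each well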
AID977628 – growth of wild-type and h24-humanized E. coli strains – h24 mutant RFP vs wild-type GFP, cherry-pick, dose response | E. coli WT GFP strain growth, fluorescence, 24 h | shares compounds with Ecoli rRNA inh | 1,900 tested, under 10 active | activity change, negative = inhibition at 50 µM;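 active = compound lowering the normal-ribosome reporter at least twice as much as the humanized-ribosome reporter, growth loss under a set limit; inconclusive = no clear call, values can overlap the other calls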;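 also: wild-type GFP and h24 humanized RFP strains co-cultured 1 to 1 per well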
Numbers stand for hits.

Nc1[nH]c(C(=O)c2ccccc2)c(-c2ccc(Br)cc2)c1C(=O)c1cccs1 was read as ERAP1 inh inactive, Ecoli rRNA inh -34, S100A4 inh HTS inactive, SIRT5 inh inactive, MLL AF4-AF9 inh inactive and AID977621 inconclusive.
COc1cccc(-c2ccc3c(c2)[C@@H]2[C@@H](CCN2C(=O)C2CCC2)[C@H](CO)N3)c1 was read as Ecoli rRNA inh inactive and E-sel inducer inactive.
For COc1ccccc1C#Cc1ccc2c(c1)[C@H]1[C@H](CCN1S(=O)(=O)c1ccc(C)cc1)[C@H](CO)N2C the results were Ecoli rRNA inh inactive.
Cc1cccc(-c2ccc([C@@H]3[C@H](CO)N4C(=O)CN(C(=O)c5cccnc5)C[C@@H]34)cc2)c1 was read as ERAP1 inh inactive, Ecoli rRNA inh inactive, S100A4 inh HTS inactive, SIRT5 inh inactive, MLL AF4-AF9 inh inactive and E-sel inducer inactive.
Screening CCCCC(=O)N(Cc1ccc2c(c1)OCO2)Cc1nc2ccccc2c(=O)[nH]1 returned ERAP1 inh inactive, Ecoli rRNA inh -23, S100A4 inh HTS inactive, SIRT5 inh inactive, MLL AF4-AF9 inh inactive and AID977628 inactive.
For CC(C)NC(=O)Nc1ccc2c(c1)C(=O)N(C)[C@H]1CC[C@H](CC(=O)NCC(F)(F)F)O[C@@H]1CO2 the results were Ecoli rRNA inh inactive and E-sel inducer inactive.
Screening COc1ccc2c3c(n(C)c2c1)[C@@H](CO)N(C(=O)C1CC1)CC31CCN(C(=O)Nc2cccc(F)c2)CC1 returned ERAP1 inh inactive, Ecoli rRNA inh inactive, S100A4 inh HTS inactive, SIRT5 inh inactive, MLL AF4-AF9 inh inactive and E-sel inducer inactive.
O=C(NCc1ccco1)c1ccc(Cl)c(S(=O)(=O)Nc2ccccc2)c1 was read as ERAP1 inh inactive, Ecoli rRNA inh inactive, S100A4 inh HTS inactive, SIRT5 inh inactive and MLL AF4-AF9 inh inactive.
Screening COc1ccc(NC(=O)N(C)C[C@@H]2Oc3ccc(NS(=O)(=O)c4ccc(F)cc4)cc3CC(=O)N([C@@H](C)CO)C[C@H]2C)cc1 returned ERAP1 inh inactive, Ecoli rRNA inh inactive, S100A4 inh HTS inactive, SIRT5 inh inactive, MLL AF4-AF9 inh inactive and E-sel inducer inactive.
Screening O=C(CN1CCCCC1)n1c2ccccc2c2ccccc21 returned ERAP1 inh inactive, Ecoli rRNA inh -23.7, S100A4 inh HTS inactive, SIRT5 inh inactive, E-sel inducer inactive, AID977621 inactive and AID977628 inactive.
`C[C@@H]1CN([C@@H](C)CO)C(=O)c2cc(N(C)C)ccc2O[C@H]1CN(C)Cc1ccccc1` gave ERAP1 inh inactive, Ecoli rRNA inh inactive, S100A4 inh HTS inactive, SIRT5 inh inactive, MLL AF4-AF9 inh inactive and E-sel inducer inactive.
For C[C@@H]1CN([C@@H](C)CO)C(=O)c2cc(NC(=O)CCC(F)(F)F)ccc2O[C@@H]1CN(C)CC1CC1 the results were ERAP1 inh inactive, Ecoli rRNA inh inactive, S100A4 inh HTS inactive, SIRT5 inh inactive, MLL AF4-AF9 inh inactive and E-sel inducer inactive.
COc1ccc(O)c(/C=N/NS(=O)(=O)c2ccc(C)cc2)c1 was read as ERAP1 inh inactive, Ecoli rRNA inh inactive, S100A4 inh HTS inactive, SIRT5 inh inactive, MLL AF4-AF9 inh inactive and E-sel inducer inactive.
`O=C(NCCc1ccc(Cl)cc1)c1ccc2nc[nH]c2c1` gave ERAP1 inh inactive, Ecoli rRNA inh -32, S100A4 inh HTS inactive, SIRT5 inh inactive, MLL AF4-AF9 inh inactive and AID977628 inconclusive.
`COc1ccccc1C1CCN(C(=O)c2cccs2)CC1` gave ERAP1 inh inactive, Ecoli rRNA inh -25, S100A4 inh HTS inactive, SIRT5 inh inactive, MLL AF4-AF9 inh inactive, E-sel inducer inactive, AID977621 inactive and AID977628 inactive.
For Cc1onc(-c2c(F)cccc2Cl)c1C(=O)c1ccccc1O the results were ERAP1 inh inactive, Ecoli rRNA inh -41.7, S100A4 inh HTS inactive, SIRT5 inh inactive, MLL AF4-AF9 inh inactive, E-sel inducer inactive, AID977621 inactive and AID977628 inconclusive.
`C/C=C/c1cnc2c(c1)C(=O)N([C@H](C)CO)C[C@H](C)[C@H](CN(C)C(=O)NC1CCCCC1)O2` gave ERAP1 inh inactive, Ecoli rRNA inh inactive, S100A4 inh HTS inactive, SIRT5 inh inactive, MLL AF4-AF9 inh inactive and E-sel inducer inactive.
Screening Cc1ccc(S(=O)(=O)Nc2ccc3c(c2)C(=O)N([C@@H](C)CO)C[C@H](C)[C@H](CN(C)C(=O)NC(C)C)O3)cc1 returned ERAP1 inh inactive, Ecoli rRNA inh inactive, S100A4 inh HTS inactive, MLL AF4-AF9 inh inactive and E-sel inducer inactive.
`Cc1ccc(S(=O)(=O)N2CCOCC2)cc1NC(=O)COc1ccc(-c2nnco2)cc1` gave ERAP1 inh inactive, Ecoli rRNA inh -19, S100A4 inh HTS inactive, SIRT5 inh inactive, MLL AF4-AF9 inh inactive, AID977621 inactive and AID977628 inconclusive.
Screening O=C(O)c1ccccc1Nc1cc(Cl)c2nonc2c1[N+](=O)[O-] returned ERAP1 inh inactive, Ecoli rRNA inh -20, S100A4 inh HTS inactive, SIRT5 inh inactive, MLL AF4-AF9 inh inactive, E-sel inducer inactive and AID977621 inconclusive.
Screening CC1Sc2ccc(S(=O)(=O)NCc3ccccc3)cc2NC1=O (centres undefined) returned ERAP1 inh inactive, Ecoli rRNA inh -21.2, S100A4 inh HTS inactive, SIRT5 inh inactive, MLL AF4-AF9 inh inactive and AID977621 inactive.
COc1ccc2c3c(n(C)c2c1)[C@H](CO)N(C(=O)C1CCOCC1)CC31CN(C(=O)C2CC2)C1 was read as ERAP1 inh inactive, Ecoli rRNA inh inactive, S100A4 inh HTS inactive, SIRT5 inh inactive, MLL AF4-AF9 inh inactive and E-sel inducer inactive.
Screening CCOC(=O)c1ccc(NC(=O)COc2ccc(CNCCO)cc2OCC)cc1 returned ERAP1 inh inactive, Ecoli rRNA inh -24, S100A4 inh HTS inactive, SIRT5 inh inactive, MLL AF4-AF9 inh inactive, E-sel inducer inactive, AID977621 inactive and AID977628 inactive.
Screening CCOC(=O)CCSc1n[nH]c(=S)s1 returned ERAP1 inh inactive, Ecoli rRNA inh -20.7, S100A4 inh HTS inactive, SIRT5 inh inactive, MLL AF4-AF9 inh inactive, AID977621 inactive and AID977628 inactive.
